High-throughput results deposited in PubChem BioAssay by several laboratories.
APP 5'UTR act = APP 5'UTR luciferase reporter activation | SH-SY5Y APP 5'UTR luciferase reporter, luminescence; zero percent = DMSO vehicle wells | activation, % at 2 µM | 190,000 compounds, 1% hits | AID 1276;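 active = activation above a set limit, based on mean plus 3 SD of controls, cut at about 140% in these data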
STAT1 act = STAT1 signaling activation. NIH 3T3 STAT1-luciferase reporter, IFN-gamma, luminescence; 100% = IFN-gamma alone, no compound. activation (% of control), % at 5.5 µM. 200,000 compounds, 2.6% hits. AID 932;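 active = activation above the screen-wide mean activation plus 3 SD, cut at about 130% in these data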;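 also: raw ratio to IFN-gamma control signal so 100% means no change and 0% no light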
STAT3 activator = STAT3 signaling activation. U3A cells, IL-6 STAT3-luciferase reporter, luminescence; 100% = signal with IL-6 EC80 alone. activation (% of control), % at 5.6 µM. 190,000 compounds, 0.91% hits;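 active = activation above the screen-wide mean of compound activation plus 3 SD, cut at about 130% in these data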;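 also: 0% = background luminescence of wells with medium and substrate only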
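Material: STAT1-lacking human U3A cells, STAT3 luciferase reporter | Benchmarks: IL-6-only wells as 100% reference | Probe or stimulus: IL-6 (33 ng/mL) | Timing: Compound 1 h, then IL-6 6 h at 37 °C | Detection: Luminescence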
NF-kB expr up = compounds increasing NF-kB expression in human neuronal cells | fold change at 12.5 µM | 190,000 compounds, 1.6% hits | AID 1239 | NF-kB reporter expression; hits give high values; in the data active = fold change above about 3.3
STAT1 inh = inhibitors of IFN-gamma induced STAT1 signaling | AID 920 | 200,000 compounds, 0.35% hits | inhibition, % at 5.5 µM | NIH 3T3 STAT1-luciferase reporter, luminescence;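 active = inhibition above a set limit, the mean inhibition across all tested compounds plus 3 SD, cut at about 34% in these data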;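 also: 0% = IFN-gamma with DMSO and 100% = IFN-gamma with 300 µM nifuroxazide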
STAT3 inh = STAT3 signaling inhibition | U3A cells, IL-6 STAT3-luciferase reporter, luminescence; host cell line lacks STAT1 | inhibition, % at 5.5 µM | 190,000 compounds, 0.89% hits | AID 862;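 active = inhibition above the mean inhibition across all screened compounds plus 3 SD, cut at about 44% in these data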;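 also: 0% = DMSO only wells and 100% = 100 µM nifuroxazide control wells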
STAT1 activ conf = confirmation of STAT1 signaling activators. NIH 3T3 STAT1-luciferase reporter, IFN-gamma potentiation, luminescence; 100% = IFN-gamma EC80 alone, no compound. activation (% of control), % at 5.7 µM. 1,200 compounds, 97% hits. shares compounds with STAT1 act;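 active = activation above a set limit carried over from the earlier primary STAT1 screen, cut at about 140% in these data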;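 also: simple ratio to median IFN-gamma plus DMSO wells so 0% means no light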
NFkB act = counter-screen for STAT1 activators: NF-kappaB activation; shares compounds with STAT1 act; HEK293T NF-kB luciferase reporter, TNF-alpha stimulated, luminescence; 100% = TNF-alpha with vehicle only; activation (% of control), % at 5.7 µM; 1,200 compounds, 43% hits;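 active = activation above the mean of solvent-only control wells plus 3 SD, set per campaign, cut at about 130% in these data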;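 also: TNF-alpha given at a submaximal dose yielding about 80% of full reporter signal; values are well signal over median control so 100% means no change and 0% no light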
STAT3 act 2 = activates human STAT3, counter-screen to STAT1 activators; shares compounds with STAT1 act; U3A cells STAT3-luciferase reporter, IL-6, luminescence; cells lack STAT1; 100 = IL-6 alone, no compound effect; activation (% of control), % at 5.7 µM; 1,200 compounds, 46% hits; AID 1316;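 active = activation above the solvent-only control well mean plus 3 SD, set per plate batch, cut at about 110% in these data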;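 also: 0% = no luminescence and 100% = median IL-6 plus DMSO wells; higher means more STAT3 reporter activation so hits are non-selective activators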
Starred values were filed as active, the others as inactive; / = not tested or not shown. Rows were chosen to be rich in hits. Some 4.9% of all compounds tested hit in one or more screens of this group.

SMILES | APP 5'UTR act | STAT1 act | STAT3 activator | NF-kB expr up | STAT1 inh | STAT3 inh | STAT1 activ conf | NFkB act | STAT3 act 2
O=C(/C=C/c1cccs1)N1CCCCC1 | 44 | 130* | 105 | 1.2 | -34 | 1 | / | / | /
Clc1ccccc1OCc1nc(-c2ccccn2)no1 | 171* | 168* | 85 | 6.5* | -74 | 21 | 225* | 120 | 103
C/C(Cn1nnc2ccccc21)=N\NC(=O)c1cccc(Br)c1 | -21 | 116 | 99 | 1.1 | -18 | 3 | / | / | /
COC(=O)c1ccc(COc2ccccc2/C=C(\C#N)C(=O)Nc2ccc(C)cc2)cc1 | 19 | 151* | 105 | 1.1 | -57 | -5 | 195* | 135* | 106
COC(=O)c1cn(NC(=O)Cc2ccccc2Br)c(=O)c2ccccc12 | 25 | 95 | 102 | 1.1 | 4 | 1 | / | / | /
COc1ccc(C(=O)Nn2c(SCC(=O)c3ccc(Cl)cc3)nc3ccccc3c2=O)cc1 | 132 | 86 | 82 | 0.78 | 16 | 26 | / | / | /
COc1ccccc1NC(CC(=O)c1ccccc1)C(=O)OCC(=O)c1ccc(Br)cc1 (stereo unspecified) | 117 | 156* | 70 | 0.84 | -56 | 35 | 183* | 116 | 99
O=C1C=CC(O)(c2cc(=O)c3c(O)cc(O)cc3o2)C=C1 | -41 | 162* | 91 | 0.83 | -68 | 8 | 114 | 185* | 131*
O=C(Nc1ccon1)c1ccc(OC2CCCC2)cc1 | 93 | 155* | 86 | 4.5* | -62 | 19 | 166* | 129 | 114*
Cc1ccccc1CSc1ncc(C#N)c(N)n1 | 3 | 166* | 92 | 2.2 | -73 | 10 | 169* | 128 | 110
O=[N+]([O-])c1ccccc1N/N=C/c1ccc2c(c1)OCO2 | 139* | 152* | 108 | 3 | -60 | -5 | 226* | 121 | 117*
CC(=O)Nc1ccc2nc(NC(=O)COc3ccccc3C)sc2c1 | 16 | 111 | 101 | 0.73 | -13 | 10 | / | / | /
CCOC(=O)c1c(C)[nH]c(N=Nc2cccc(OC)c2)c1C | 253* | 198* | 89 | 1.2 | -108 | 19 | 235* | 144* | 103
CSc1ccc(/C=N/NC(=O)c2sccc2C)cc1 | 219* | 192* | 84 | 4.1* | -104 | 22 | 249* | 122 | 101
O=C(NCCc1ccccc1)c1ccc(Cl)c([N+](=O)[O-])c1 | 37 | 115 | 106 | 2.3 | -16 | -7 | / | / | /
CC(C)C(=O)N1CCN(c2ccc(NC(=O)c3ccc([N+](=O)[O-])o3)cc2Cl)CC1 | -96 | 153* | 106 | 0.15 | -61 | 0 | 105 | 105 | 111*
COc1ccc(Nc2oc(-c3cccs3)nc2C#N)cc1 | 72 | 151* | 95 | 2.4 | -56 | 8 | 160* | 120 | 94
CCOC(=O)c1sc2nc3c(cc2c1N)COC(C(C)C)C3 (stereo unspecified) | 145* | 214* | 71 | 1.4 | -126 | 37 | 233* | 110 | 75
O=C(Nc1nc2c(s1)CCCC2)c1ccc2ncsc2c1 | 160* | 182* | 86 | 3 | -86 | 18 | 271* | 139* | 111*
O=C(Nc1cnccn1)Nc1ccc(Cl)cc1Cl | 33 | 117 | 85 | 1.3 | -20 | 20 | / | / | /
Cc1ccc(C(=O)COC(=O)c2cc(=O)[nH]c3ccccc23)cc1C | -21 | 163* | 99 | 2.6 | -70 | 4 | 203* | 136* | 121*
c1ccc2c(-c3c[nH]c4ccccc34)c3ccccc3nc2c1 | 18 | 97 | 92 | 1.2 | 3 | 19 | / | / | /
CN(C)S(=O)(=O)c1cccc(C(=O)OCC(=O)NCc2ccc3c(c2)OCO3)c1 | -1 | 97 | 107 | 1.1 | 3 | -7 | / | / | /
CNc1nc(-c2ccc3c(c2)CCN3C(=O)c2ccccc2F)cs1 | 208* | 159* | 85 | 7.5* | -67 | 20 | 215* | 143* | 96
CC(C)(C)c1ccc(C(=O)NCc2ccccc2)cc1 | 58 | 119 | 114 | 2.4 | -23 | -12 | / | / | /
SMILES | APP 5'UTR act | STAT1 act | STAT3 activator | NF-kB expr up | STAT1 inh | STAT3 inh | STAT1 activ conf | NFkB act | STAT3 act 2
C(=N\N=C\c1cccs1)/c1cccs1 | 91 | 167* | 87 | 3.3 | -77 | 20 | 189* | 128 | 106
Nc1c(-c2ccccc2)cnc2cc(-c3ccccc3)nn12 | 290* | 158* | 77 | 4.8* | -65 | 34 | 276* | 134* | 98
CC1(C)OC(=O)N(c2ccccc2)C12C=Cc1c(ccc3ccccc13)O2 (stereo unspecified) | 1 | 95 | 99 | 0.88 | 6 | 2 | / | / | /
COc1ncccc1-c1nnn(-c2ccc(Cl)c(Cl)c2)n1 | 106 | 158* | / | 4* | -61 | / | 164* | 132 | 101
COc1ccccc1-c1nn2c(-c3ccco3)nnc2s1 | 44 | 172* | 90 | 1.4 | -79 | 13 | 192* | 138* | 108
Cc1ccc(Nc2nc(C(=O)N3CCC(C(=O)N4CCN(C)CC4)CC3)cs2)cc1 | -1 | 104 | 108 | 1 | -4 | -7 | / | / | /
CCSc1nnc(NC(=O)c2cc(C)nc3ccccc23)s1 | -9 | 101 | 105 | 0.78 | -1 | -1 | / | / | /
Cc1ccc(NC(=O)c2ccc(OC(=O)COc3ccc(Cl)cc3C)cc2)cc1 | 88 | 159* | 104 | 1.4 | -66 | -8 | 167* | 128 | 119*
O=C(Nc1ccc2sccc2c1)c1ccc(Cl)s1 | 206* | 192* | 108 | 7.7* | -97 | -10 | 275* | 138* | 113*
CC(C)C(=O)Nc1cccc(-c2cn3ccccc3n2)c1 | -13 | 112 | 102 | 2 | -14 | -3 | / | / | /
Oc1[nH]c2ccccc2c1C=Nc1ccc2c(c1)OCO2 | 141* | 192* | 97 | 4.9* | -100 | 10 | 263* | 144* | 103
Cc1ccc(NC(=S)c2ccc(N(C)C)cc2)cc1 | 150* | 170* | 73 | 3.5* | -77 | 34 | 201* | 129 | 102
CCOC(=O)c1c(C)[nH]c(C(=O)CSc2ccccc2)c1C | 160* | 154* | 71 | 3.6* | -55 | 39 | 234* | 113 | 98
c1ccc2c(c1)CCN(c1nc3cc4c(cc3s1)OCO4)C2 | 151* | 180* | 86 | 12* | -88 | 22 | 261* | 136* | 107
COc1ccc2cc(C#N)c(SCC(=O)N3CCCC3)nc2c1 | -1 | 100 | 96 | 1.6 | -2 | 6 | / | / | /
